The source made the active and inactive calls. No cut-off for these calls is given here.
How the values were obtained:
[1] = target: T1, Exo-1,4-beta-xylosidase xlnD (Aspergillus niger) (UniProt O00089); test: Inhibition of Aspergillus niger beta-xylosidase
T1 sequence (whole entry): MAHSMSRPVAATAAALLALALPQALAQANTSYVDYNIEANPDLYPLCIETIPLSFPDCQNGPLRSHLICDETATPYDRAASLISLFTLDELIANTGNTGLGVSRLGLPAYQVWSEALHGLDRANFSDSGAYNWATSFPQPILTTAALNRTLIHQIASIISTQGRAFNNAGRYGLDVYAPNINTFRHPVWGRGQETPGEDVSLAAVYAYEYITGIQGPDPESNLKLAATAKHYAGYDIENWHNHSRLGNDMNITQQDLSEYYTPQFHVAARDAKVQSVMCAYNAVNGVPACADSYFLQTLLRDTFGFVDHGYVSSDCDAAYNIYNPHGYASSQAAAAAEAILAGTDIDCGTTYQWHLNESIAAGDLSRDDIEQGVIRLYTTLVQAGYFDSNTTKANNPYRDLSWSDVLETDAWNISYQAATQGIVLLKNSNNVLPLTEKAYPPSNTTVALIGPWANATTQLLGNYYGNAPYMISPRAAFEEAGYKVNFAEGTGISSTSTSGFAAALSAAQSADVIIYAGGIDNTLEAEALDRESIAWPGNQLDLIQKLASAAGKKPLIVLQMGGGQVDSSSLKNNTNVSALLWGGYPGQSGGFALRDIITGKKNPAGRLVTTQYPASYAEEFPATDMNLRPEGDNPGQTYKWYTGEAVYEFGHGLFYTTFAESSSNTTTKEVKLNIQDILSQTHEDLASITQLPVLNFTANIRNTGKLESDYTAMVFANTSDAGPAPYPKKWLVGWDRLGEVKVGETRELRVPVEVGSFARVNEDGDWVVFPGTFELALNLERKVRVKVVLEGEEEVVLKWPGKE
In short: (§1)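 Commercial arylglycosidases, with α-L-fucosidase from bovine kidney. Activity was measured colorimetrically as p-nitrophenol released from the matching p-nitrophenyl glycoside substrate.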

[2] = target: T2, Beta-galactosidase (Bos taurus) (UniProt Q58D55); test: Inhibition of bovine liver beta-galactosidase; in short: as §1
T2 sequence (whole entry): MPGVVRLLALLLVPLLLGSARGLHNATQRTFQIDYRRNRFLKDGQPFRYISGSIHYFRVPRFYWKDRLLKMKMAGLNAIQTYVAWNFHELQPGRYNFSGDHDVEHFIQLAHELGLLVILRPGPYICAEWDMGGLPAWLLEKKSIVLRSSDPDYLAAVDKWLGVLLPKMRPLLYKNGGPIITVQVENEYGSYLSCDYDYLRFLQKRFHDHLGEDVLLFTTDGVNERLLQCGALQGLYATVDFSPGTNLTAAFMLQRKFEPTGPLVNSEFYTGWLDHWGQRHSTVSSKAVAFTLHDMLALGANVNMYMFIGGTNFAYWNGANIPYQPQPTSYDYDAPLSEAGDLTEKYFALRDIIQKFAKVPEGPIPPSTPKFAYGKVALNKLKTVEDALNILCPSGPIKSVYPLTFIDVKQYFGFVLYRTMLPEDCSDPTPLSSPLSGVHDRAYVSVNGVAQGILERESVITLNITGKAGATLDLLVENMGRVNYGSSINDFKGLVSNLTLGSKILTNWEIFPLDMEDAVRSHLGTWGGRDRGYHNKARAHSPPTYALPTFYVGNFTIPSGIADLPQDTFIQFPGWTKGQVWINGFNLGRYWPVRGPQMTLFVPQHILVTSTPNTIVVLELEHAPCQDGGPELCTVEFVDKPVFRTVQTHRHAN

[3] = test system: Canavalia ensiformis; test: Inhibition of jack beans alpha-mannosidase; in short: as §1
[4] = test system: Prunus dulcis; test: Inhibition of almonds beta-glucosidase; in short: as §1
[5] = test system: Aspergillus niger; test: Inhibition of Aspergillus niger alpha-galactosidase; in short: as §1
[6] = target: T3, Beta-mannosidase A (Aspergillus niger) (UniProt Q9UUZ3); test: Inhibition of Aspergillus niger beta-mannosidase at 380 uM
T3 sequence (whole entry): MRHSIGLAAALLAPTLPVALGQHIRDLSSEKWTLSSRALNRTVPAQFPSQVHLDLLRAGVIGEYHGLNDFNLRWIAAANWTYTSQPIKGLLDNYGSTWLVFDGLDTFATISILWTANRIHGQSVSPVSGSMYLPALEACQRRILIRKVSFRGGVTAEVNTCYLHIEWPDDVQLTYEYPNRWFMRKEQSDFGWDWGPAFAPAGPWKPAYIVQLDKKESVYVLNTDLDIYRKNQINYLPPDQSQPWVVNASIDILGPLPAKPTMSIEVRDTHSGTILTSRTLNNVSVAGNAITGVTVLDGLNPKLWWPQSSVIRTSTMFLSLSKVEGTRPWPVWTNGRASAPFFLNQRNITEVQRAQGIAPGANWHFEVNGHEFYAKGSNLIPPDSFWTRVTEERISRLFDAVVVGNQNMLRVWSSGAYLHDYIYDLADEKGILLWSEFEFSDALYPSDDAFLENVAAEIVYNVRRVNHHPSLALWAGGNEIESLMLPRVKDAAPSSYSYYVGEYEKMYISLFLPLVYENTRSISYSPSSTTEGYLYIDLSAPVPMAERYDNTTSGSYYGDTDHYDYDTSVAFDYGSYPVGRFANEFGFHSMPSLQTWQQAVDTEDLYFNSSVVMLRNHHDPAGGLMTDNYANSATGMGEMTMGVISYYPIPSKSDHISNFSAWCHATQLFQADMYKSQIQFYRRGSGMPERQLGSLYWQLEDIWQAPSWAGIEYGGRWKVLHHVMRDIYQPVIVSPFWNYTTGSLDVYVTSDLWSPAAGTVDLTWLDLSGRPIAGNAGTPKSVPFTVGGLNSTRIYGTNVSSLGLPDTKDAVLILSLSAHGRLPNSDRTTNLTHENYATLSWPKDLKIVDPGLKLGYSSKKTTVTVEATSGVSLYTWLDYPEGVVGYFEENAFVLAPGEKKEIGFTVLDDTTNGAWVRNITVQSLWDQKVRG
In short: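 β-Mannosidase was purified from Aspergillus niger. Activity was read colorimetrically as p-nitrophenol release from the p-nitrophenyl glycoside substrate, expressed relative to untreated enzyme over a range of inhibitor concentrations. Kinetics were analysed by Lineweaver-Burk plot.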

[7] = test system: Saccharomyces cerevisiae; test: Inhibition of yeast alpha-glucosidase; in short: as §1

Compound | Activity [1] | Activity [2] | Activity [3] | Activity [4] | Activity [5] | inhibition [6] [%] | Activity [7]
C[C@H]1N[C@H](CO)[C@@H](O)[C@@H]1O | inactive | Active | inactive | inactive | inactive | 50 | inactive
OC[C@H]1N[C@H](CO)[C@@H](O)[C@@H]1O | – | – | – | Active | – | – | Active
OC[C@H]1NC[C@@H](O)[C@@H](O)[C@@H]1O | – | – | Active | – | – | – | –
OC[C@H]1NC[C@@H](O)[C@@H]1O | – | – | – | Active | – | – | Active
O[C@H]1[C@H]2[C@H](O)CCCN2C[C@H]1O | – | – | Active | – | – | – | –
